Screens from PubChem.
SENP8 block-1: inhibitors of human SENP8 protease; Q96LD8; purified SENP8, Z-RLRGG-aminoluciferin cleavage, luminescence; inhibition, % at 10 µM; 1.2% of 330,000 active; in the data active = inhibition above about 50%
Target sequence (Q96LD8 whole entry, looked up): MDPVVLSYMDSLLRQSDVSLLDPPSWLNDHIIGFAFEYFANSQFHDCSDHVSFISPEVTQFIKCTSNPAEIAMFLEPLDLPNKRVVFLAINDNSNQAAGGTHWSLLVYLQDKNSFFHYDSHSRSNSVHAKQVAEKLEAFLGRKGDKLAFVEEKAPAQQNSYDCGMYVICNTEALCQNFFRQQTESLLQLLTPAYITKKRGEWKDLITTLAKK
HSP90 refold inh: blocks HSP90-mediated luciferase refolding in reticulocyte lysate. Rabbit reticulocyte lysate, luciferase refolding luminescence, 3 h. inhibition, % at 5.6 µM. 0.91% of 290,000 active. AID 1789;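 active = inhibition above the screen-wide mean plus 3 SD, computed separately per campaign, cut at about 16% in these data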;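 also: inhibitors lower the luminescence because luciferase stays unfolded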
SENP1 inh: SENP1 (human) catalytic domain inhibition | recombinant SENP1 catalytic domain, CyPet-SUMO1-YPet FRET cleavage | inhibition, % at 10 µM | 0.21% of 360,000 active | AID 624204;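 active = inhibition at least 30% at 10 µM, raw YFP signal under a set limit, fluorescence ratio 0.5 to 1.5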
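Material: hSENP1 catalytic domain, recombinant; medium: Tris pH 8 with BME, BSA, NP40 and catalase; compound: single concentration of 10 µM compound, 0.5% DMSO final; technique: FRET read of cyan and yellow fluorescence; timing: 50 min enzyme reaction, room temperature, light-protected; reagent: SFCypet-SUMO1-SFYpet substrate at 25 nM; control set: no-enzyme low, enzyme-DMSO high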
SENP6 inh: blocks the human protease SENP6; Q9GZR1; Recombinant SENP6 catalytic domain, aminoluciferin luminescence; inhibition, % at 10 µM; 1.8% of 330,000 active;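 active = inhibition above about 50% at the single tested dose, limit read from the data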
Target sequence (Q9GZR1 628-1112 limits assumed): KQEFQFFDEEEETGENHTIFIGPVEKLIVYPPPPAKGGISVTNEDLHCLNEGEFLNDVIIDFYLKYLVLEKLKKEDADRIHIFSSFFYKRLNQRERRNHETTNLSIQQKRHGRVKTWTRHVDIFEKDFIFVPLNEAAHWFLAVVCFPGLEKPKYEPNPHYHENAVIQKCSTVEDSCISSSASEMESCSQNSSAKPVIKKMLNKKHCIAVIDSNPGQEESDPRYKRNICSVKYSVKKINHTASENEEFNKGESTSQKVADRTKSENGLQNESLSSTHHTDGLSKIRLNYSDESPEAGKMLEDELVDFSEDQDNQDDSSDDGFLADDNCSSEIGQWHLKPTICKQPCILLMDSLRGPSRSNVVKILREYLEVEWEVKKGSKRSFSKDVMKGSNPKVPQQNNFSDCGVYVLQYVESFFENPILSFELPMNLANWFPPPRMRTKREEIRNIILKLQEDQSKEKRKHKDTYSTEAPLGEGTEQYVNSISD
SENP7 block: inhibitors of human SENP7 protease. 1.5% of 330,000 active. recombinant SENP7, Z-RLRGG-aminoluciferin luminescence, 40 min. inhibition, % at 5 µM. Q9BQF6;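 active = inhibition above about 50% at the single test dose, limit read from the data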
SENP8 block-2: inhibitors of human SENP8 protease | AID 602440 | Q96LD8 | inhibition, % at 20 µM | 0.64% of 360,000 active | recombinant SENP8, Nedd8 substrate fluorescence; in the data active = inhibition mostly above about 40%, no sharp cut-off; inactive = mostly below about 27%
SENP8 confirm: confirmation of human SENP8 protease inhibitors | shares compounds with SENP7 block | Recombinant SENP8, Z-RLRGG-aminoluciferin luminescence, 60 min | inhibition, % at 12.5 µM | 40% of 6,200 active;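 active = mean inhibition across replicates above about 50%, limit read from the data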
SENP6 confirm: confirmation of human SENP6 protease inhibitors | shares compounds with SENP7 block | AID 488915 | inhibition, % at 12.5 µM | recombinant SENP6, Z-RLRGG-aminoluciferin luminescence | 58% of 6,200 active
SENP7 confirm: human SENP7 inhibition, confirmed | shares compounds with SENP7 block | recombinant SENP7, Z-RLRGG-aminoluciferin luminescence, 40 min | inhibition, % at 12.5 µM | 69% of 6,200 active | AID 488917
Casp3 SENP sel: selectivity test for SENP inhibitors: human caspase-3 inhibition | 60% of 6,200 active | purified caspase-3, Z-DEVD-aminoluciferin luminescence, 60 min | shares compounds with SENP7 block | inhibition, % at 12.5 µM;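 active = mean inhibition above about 50%, limit read from the data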
SENP luc ctr: interferes with luciferase luminescence in SENP counter-screen; shares compounds with SENP7 block; Pre-incubated SENP8/Z-RLRGG-aminoluciferin, luciferase luminescence interference; inhibition, % at 12.5 µM; 39% of 6,200 active;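 active = mean inhibition above about 50% when retested at one dose, limit read from the data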
Each line names hits and unclear results; the compound was inactive in the other large screens (follow-up assays come after a bar, where shown). Sampled rows, rich in hits. Any-hit rate of the full collection: about 2.9%.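 The calls were made as follows, unless noted: active = mean inhibition above about 50% in the one-dose retest (limit read from the data); inactive = the rest.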

CCOC(=O)c1sc(NC(=O)CN2C(=O)C3CC=CCC3C2=O)nc1C (stereo not drawn)	none (no result: HSP90 refold inh)
CCOc1ccc(CCN2C(=O)C(=O)N([C@@H](Cc3ccccc3)CN3CCC[C@H]3CN3C(=O)C(=O)NC[C@@H]3Cc3ccccc3)C[C@@H]2Cc2ccc(O)cc2)cc1	none (no result: SENP8 block-1, HSP90 refold inh, SENP6 inh, SENP7 block)
Fc1ccc2nc(Nc3ccccc3)sc2c1	SENP8 block-1 64.2, SENP7 block 72.3 | SENP8 confirm 81.1 | SENP6 confirm 80.7 | SENP7 confirm 95.0 | Casp3 SENP sel 58.5 | SENP luc ctr 82.2
O=C(N/N=C/c1ccc[nH]1)c1ccccc1OCc1ccc(F)cc1	none
Oc1ccccc1/C=N/Nc1nccnc1Cl	SENP8 block-1 83, SENP6 inh 80, SENP7 block 93 | SENP8 confirm 91 | SENP6 confirm 91 | SENP7 confirm 100 | Casp3 SENP sel 94 | SENP luc ctr 93
COCCCNC(=O)C1CCN(C(=O)c2oc3cc4sc(N(C)C)nc4cc3c2C)CC1	none
COc1ccc([C@H]2CC(=O)C=C(c3ccc(O)cc3)C2)cc1OC	none (no result: HSP90 refold inh)
CCCCOCCCNC(=O)c1ccc2c(c1)OCO2	none
CC1CCN(C2=C(NS(=O)(=O)c3ccc(Br)cc3)C(=O)c3ccccc3C2=O)CC1	SENP6 inh 55 | SENP8 confirm inactive | SENP6 confirm inactive | SENP7 confirm inactive | Casp3 SENP sel inactive | SENP luc ctr inactive
Fc1ccc(-c2cnn3c(-c4ccncc4)ccnc23)cc1	none
Cn1ccnc1SCC(=O)c1ccc(O)cc1	SENP6 inh 54.7 | SENP8 confirm inactive | SENP6 confirm inactive | SENP7 confirm 66.9 | Casp3 SENP sel 80.1 | SENP luc ctr 52.5
COc1ccc(C(=O)Nc2nc3ccccc3s2)c(OC)c1	SENP8 block-1 98.3, HSP90 refold inh 91.3, SENP6 inh 97.1, SENP7 block 101.4 | SENP8 confirm 87.9 | SENP6 confirm 100.0 | SENP7 confirm 103.0 | Casp3 SENP sel 98.3 | SENP luc ctr inactive
CCCCN1CCN=C1N(C)C	none (no result: HSP90 refold inh)
Cc1cc(C)nc(N(C#N)Cc2ccccc2C)n1	SENP7 block 96 | SENP8 confirm inactive | SENP6 confirm inactive | SENP7 confirm inactive | Casp3 SENP sel inactive | SENP luc ctr inactive
COc1ccc(C(=O)O/N=C(\N)c2ccc(OC)c(OC)c2)c(OC)c1	none
O=C(COC(=O)Cn1cnc2ccccc21)Nc1cc(S(=O)(=O)N2CCOCC2)ccc1Cl	none
Cn1c(CNc2ccc(Br)cc2)nc2ccccc21	SENP8 block-1 59, SENP6 inh 70, SENP7 block 72 | SENP8 confirm inactive | SENP6 confirm 63 | SENP7 confirm 87 | Casp3 SENP sel 63 | SENP luc ctr 70
O=C(c1ccc(N2CCOCC2)c([N+](=O)[O-])c1)N1CCN(c2ccccc2)CC1	none (no result: SENP8 block-1, HSP90 refold inh, SENP6 inh, SENP7 block)
COc1ccc(/C=N/Nc2nccnc2Cl)cc1	SENP8 block-1 95, SENP6 inh 95, SENP7 block 97 | SENP8 confirm 98 | SENP6 confirm 99 | SENP7 confirm 103 | Casp3 SENP sel 99 | SENP luc ctr 97
c1ccc(-c2cn3nc4c(nc3n2)CCCC4)cc1	SENP6 inh 50 | SENP8 confirm 86 | SENP6 confirm 94 | SENP7 confirm 96 | Casp3 SENP sel 94 | SENP luc ctr inactive
CC(/C=N\NC(=O)c1cc(C)oc1C)=C\c1ccccc1	SENP8 block-1 72, SENP7 block 82 | SENP8 confirm inactive | SENP6 confirm inactive | SENP7 confirm inactive | Casp3 SENP sel inactive | SENP luc ctr inactive
CCN1C(=O)/C(=C/N2CCc3ccccc32)SC1=S	SENP7 block 56 | SENP8 confirm inactive | SENP6 confirm inactive | SENP7 confirm inactive | Casp3 SENP sel inactive | SENP luc ctr inactive
Clc1ccc(-c2cn3cc(Br)ccc3n2)cc1Cl	SENP8 block-1 59, SENP6 inh 63 | SENP8 confirm inactive | SENP6 confirm inactive | SENP7 confirm inactive | Casp3 SENP sel inactive | SENP luc ctr inactive
O=C(c1ccc([N+](=O)[O-])cc1)c1cc2ccc(O)cc2oc1=O	SENP8 block-1 78, SENP6 inh 83, SENP7 block 71 | SENP8 confirm inactive | SENP6 confirm 65 | SENP7 confirm inactive | Casp3 SENP sel 71 | SENP luc ctr inactive
O=C(O)c1cc(/C=C/c2ccc(N3CCOCC3)c([N+](=O)[O-])c2)nc2ccccc12	SENP8 block-1 53, SENP6 inh 77, SENP7 block 63 | SENP8 confirm 73 | SENP6 confirm 68 | SENP7 confirm 91 | Casp3 SENP sel 81 | SENP luc ctr 71
O=C1N=C(N2CCCCC2)S/C1=C\c1ccncc1	none
N#C/C(=C\c1ccc(O)cc1)c1nc2ccccc2o1	SENP8 block-1 74, SENP6 inh 84, SENP7 block 63 | SENP8 confirm 81 | SENP6 confirm 80 | SENP7 confirm 93 | Casp3 SENP sel 62 | SENP luc ctr 74
Cc1cccc(OCCC(=O)Nc2ccc(N3CCOCC3)cc2N2CCOCC2)c1	none (no result: HSP90 refold inh)
COc1ccc(-c2csc(NC(=O)c3c(C)noc3C)n2)cc1	none (no result: HSP90 refold inh)
COc1cc(/C=N/NC(=O)c2ccoc2C)ccc1O	SENP8 block-1 60, SENP6 inh 68, SENP7 block 61 | SENP8 confirm 66 | SENP6 confirm 64 | SENP7 confirm 89 | Casp3 SENP sel 89 | SENP luc ctr 69
O=C(COC(=O)Cn1cnc2ccccc21)Nc1cc2c(cc1Cl)C(=O)c1ccccc1C2=O	SENP8 block-1 61, SENP6 inh 71, SENP7 block 90 | SENP8 confirm 58 | SENP6 confirm 67 | SENP7 confirm 86 | Casp3 SENP sel 73 | SENP luc ctr inactive
CC1=CCC2C(=O)N(c3ccc4ccccc4n3)C(=O)C2C1 (stereo not drawn)	none
O=c1cc(CO)occ1OCc1cccc(F)c1	none
O=C(Nc1ccc2c(c1)CCC2)c1cc2ccccc2o1	SENP6 inh 77, SENP7 block 68 | SENP8 confirm 61 | SENP6 confirm 65 | SENP7 confirm 87 | Casp3 SENP sel inactive | SENP luc ctr 58
COc1ccccc1NC(=O)N(C)C[C@@H]1OCc2cnnn2CCCC(=O)N([C@H](C)CO)C[C@H]1C	none (no result: SENP8 block-1, HSP90 refold inh, SENP6 inh, SENP7 block)
O=C(/C=C/c1ccc(Cl)c(Cl)c1)Nc1cccnc1	none (no result: HSP90 refold inh)
